Experiment [1] is described as follows: S. cerevisiae growth inhibition in permissive medium (OD615), pilot counter-assay for S. cerevisiae lifespan shortening project, permissive growth control (AID 705). The conditions noted are these: OD615, 24 h, at 10 µM, hits give high values. The procedure, abridged:
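assay system = Saccharomyces cerevisiae strain carrying genetically modified DeaD replicative-lifespan system | technique = absorbance (optical density) at 615 nm | buffer or medium = permissive raffinose/galactose medium | timing = cells pre-grown 4 h, then 24 h compound exposure, 30 °C humidified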

Experiment [2] can be described thus: S. cerevisiae growth inhibition in restrictive medium, OD615, pilot screen, restrictive growth control, yeast lifespan reduction project (AID 706;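 active = growth inhibition above a set limit, 3 SD over mean compound inhibition, in both replicates, cut at about 43% in these data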;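 note: modified DeaD lifespan yeast strain shifted to restrictive glucose medium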). Particulars: OD615, 48 h, at 10 µM, hits give high values. Put shortly:
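System: modified S. cerevisiae. Buffer or medium: CSMM-D glucose medium. Incubation: 4 h pre-growth plus 48 h compound exposure, 30 °C. Detection: absorbance (optical density) measured at 615 nm.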

The nature of experiment [3]: doxorubicin toxicity protection in MRP-1 cells – H69AR cells, CellTiter-Glo, duplicate, MRP-1 activator project, pilot screen (AID 807;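 active = viability increase at or above a cutoff of the median across tested compounds plus 3 SD, cut at about 8.5% in these data, passing the limit was not always enough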;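 note: compound pretreatment 18-22 h then 72 h combined with doxorubicin; 0% = doxorubicin alone and 100% = vehicle without doxorubicin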). Particulars: H69AR viability with doxorubicin, CellTiter-Glo luminescence; at 10 µM; hits give high values.
A short description of experiment [4]: viability of HCT116 without oncogenic beta-catenin – human colon tumor cells, pilot screen (AID 823;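 active = cell viability at or below a set limit in both duplicate runs, the limit being the all-compound median minus 4 SD, cut at about 23% in these data, passing the limit was not always enough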;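 note: 0% = wells killed by 20 µM Hyamine and 100% = untreated DMSO cell wells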). Particulars: HCT116 beta-catenin knockout viability, CellTiter-Glo, 60 h; at 10 µM; hits give low values.
The nature of experiment [5]: viability of PTEN-null HCT116 cells – cell-based, HCT116 clonal line, CellTiter-Glo, pilot screen (AID 824;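 active = viability at or below 27.92% in each of two runs, the all-compound median minus 4 SD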;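 note: 0% = 20 µM Hyamine control and 100% = vehicle cell control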). Particulars: HCT116 PTEN-deleted viability, 60 h, at 10 µM, hits give low values.
A short description of experiment [6]: RAM pathway blockade in budding yeast – dse1pr::URA3 reporter, 5-FOA selection, pilot screen (AID 869;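 active = inhibition over a set limit, the all-compound mean plus 3 SD, in both replicate runs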;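 note: 0% = DMSO wells with no growth and 100% = 10 µM 1-NA-PP1 with full growth; RAM network block rescues cells from 5-FOA so hits raise OD615 growth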). The conditions noted are these: S. cerevisiae dse1pr::URA3 5-FOA growth, OD615, 2 d; at 10 µM; hits give high values; strain carries analog-sensitive mutant Cbk1 kinase.
Experiment [7] is described as follows: RAM signaling pathway blockade in yeast – S. cerevisiae, Pdr1DBD-CYC8 efflux-inhibited sensitized strain, primary screen (AID 1298;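 active = RAM network inhibition above 8.4% in each of two replicates, 3 SD over the compound average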;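 note: 0% = DMSO untreated cells without growth and 100% = 10 µM 1-NA-PP1 full growth; higher means more yeast growth rescued from 5-FOA killing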). Particulars: S. cerevisiae cbk1-as DSE1-URA3 strain, 5-FOA growth OD615, 2 d; at 50 µM; hits give high values.

These results are taken from PubChem BioAssay.

A number with no mark means an inactive call. Records with an inconclusive call do not appear. Calls of active or inactive are those of the source.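 Rule for the calls, unless noted: active = growth inhibition above 25% in both replicates, a cutoff set 3 SD above the mean; inconclusive = above 25% in only one replicate; inactive = the rest.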

Usually viability stands for a read-out of living cells in per cent, often relative to untreated cells. What is called inhibition is the change of the read-out against control, counted positive when it falls. As for `COc1ccc(C)c(S(=O)(=O)Nc2ccc(OCC(=O)O)cc2)c1`, the growth inhibition is 2.53% in experiment [1] and -4.93% in experiment [2]. The viability increase in experiment [3] is -1.41%. Further, the viability in experiment [4] is 99%; in experiment [5] it was 102%. Also, the inhibition in experiment [6] is 0.345%. The RAM network inhibition in experiment [7] is -1.4%.

In the case of `O=C(NCc1ccco1)c1ccc(S(=O)(=O)c2cccc(S(=O)(=O)N3CCOCC3)c2)cc1`, the figures for the growth inhibition in experiment [1] and in experiment [2] were 19% and 2.85%, respectively. Also, the viability increase in experiment [3] is -4.28%. Further, the viability is 92.4% in experiment [4] and 87.1% in experiment [5]. For the same compound, the inhibition in experiment [6] was 1.19%. In experiment [7], the RAM network inhibition was 3.8%.

In the case of `CCC(C)NC(=O)c1ccccc1NC(=O)CN1C(=O)c2ccccc2S1(=O)=O` (stereo not drawn), the growth inhibition in experiment [1] is -17.3%; in experiment [2], -18.6%. Besides, in experiment [3], the viability increase is 0.23%. In addition, the viability in experiment [4] was 105%; in experiment [5] it was 95.2%. The inhibition in experiment [6] is 1.33%. Further, the RAM network inhibition in experiment [7] is 5.02%.

Take `Cc1cc(C)cc(N(CC(=O)Nc2c(C)n(C)n(-c3ccccc3)c2=O)S(C)(=O)=O)c1`: the results for the growth inhibition in experiment [1] and in experiment [2] were -11.3% and -11.2%, respectively. Besides, the viability increase in experiment [3] is -1.95%. Further, the viability was 96.2% in experiment [4] and 93.2% in experiment [5]. Further, in experiment [6], the inhibition was 0.71%. Further, the RAM network inhibition in experiment [7] was 2.45%.

In the case of `COc1cccc(C(=O)Nc2cc(=O)n(C)c(=O)n2C)c1`, the growth inhibition is -11% in experiment [1] and -8.35% in experiment [2]. Moreover, in experiment [3], the viability increase was -2.05%. For the same compound, the viability in experiment [4] is 103%; in experiment [5], 97.4%. In addition, the inhibition in experiment [6] is 2.98%. Moreover, the RAM network inhibition in experiment [7] was 2.08%.

Consider `CC(=O)N1CCc2cc(C(=O)CN3CCN(C(=O)c4ccco4)CC3)ccc21`, for which the growth inhibition was 4.58% in experiment [1] and 3.74% in experiment [2]. The viability increase in experiment [3] was -2.02%. The viability in experiment [4] is 105%; in experiment [5], 93.3%. Besides, the inhibition in experiment [6] was 3.93%. The RAM network inhibition in experiment [7] is 2.07%.

As for `CC(NC(=O)c1ccco1)C(c1cccs1)N1CCN(c2ccccc2)CC1` (stereo not drawn), the growth inhibition was -5.64% in experiment [1] and -18.3% in experiment [2]. In experiment [3], the viability increase is -1.36%. The viability in experiment [4] was 87.7%; in experiment [5], 81.2%. Further, the inhibition in experiment [6] is 1.74%. The RAM network inhibition in experiment [7] was 5.06%.

Take `COc1ccc(C2CC(c3c(Cl)cccc3Cl)n3nc(N)nc3N2)cc1` (stereo not drawn): the growth inhibition is -6.17% in experiment [1] and 5.1% in experiment [2]. The viability increase in experiment [3] is -1.64%. The viability in experiment [4] is 95.3%; in experiment [5], 88.1%. For the same compound, the inhibition in experiment [6] is 2.57%. Moreover, the RAM network inhibition in experiment [7] was 6.67%.

For `O=C(NCCc1ccccc1)c1ccc2c(c1)N(Cc1ccccc1)C(=O)CS2=O` (stereo not drawn), the growth inhibition is 0.9% in experiment [1] and -2.98% in experiment [2]. The viability increase in experiment [3] was 0.8%. The viability in experiment [4] was 96.3%; in experiment [5], 88.7%. Also, the inhibition in experiment [6] is 0.2%. For the same compound, in experiment [7], the RAM network inhibition is 3.6%.

For `COCc1cc(CN2CCCC2)c(O)c2ncccc12`, the results for the growth inhibition in experiment [1] and in experiment [2] were -11.1% and -11.6%, respectively. Further, the viability increase in experiment [3] was 0.15%. Moreover, the viability in experiment [4] was 8.07% (active); in experiment [5] it was 11.3% (active). Also, the inhibition in experiment [6] was -0.255%. For the same compound, in experiment [7], the RAM network inhibition was 5.55%.

As for `CCOC(=O)N1CCc2c(sc(NC(C)=O)c2C(N)=O)C1`, the figures for the growth inhibition in experiment [1] and in experiment [2] were -5.06% and -16.1%, respectively. Also, the viability increase in experiment [3] is -1.9%. Further, the figures for the viability in experiment [4] and in experiment [5] were 103% and 99.3%, respectively. For the same compound, the inhibition in experiment [6] is 1.6%. Besides, the RAM network inhibition in experiment [7] is 0.58%.

On to `Cn1cccc1Cc1nnc(SCC(=O)NC2CCCCC2)n1-c1ccc(F)cc1`, for which the figures for the growth inhibition in experiment [1] and in experiment [2] were 1.67% and -4.1%, respectively. For the same compound, the viability increase in experiment [3] is -1.86%. Besides, the viability is 95.4% in experiment [4] and 96.7% in experiment [5]. Moreover, the inhibition in experiment [6] is 1.08%. The RAM network inhibition in experiment [7] was 4.28%.

For the compound `COc1cccc(NC=C2C(=O)OC(C)(C)OC2=O)c1`, the growth inhibition was -11% in experiment [1] and -2.86% in experiment [2]. Besides, the viability increase in experiment [3] was -1.97%. The viability is 98.7% in experiment [4] and 106% in experiment [5]. Further, the inhibition in experiment [6] was 0.94%. For the same compound, in experiment [7], the RAM network inhibition is 2.55%.

With `CCOc1ccc(C(=O)Nc2c3c(nn2-c2cccc(C)c2C)CS(=O)C3)cc1` (stereo not drawn), the values for the growth inhibition in experiment [1] and in experiment [2] were -1.6% and 3.53%, respectively. Besides, the viability increase in experiment [3] was -0.32%. Also, the viability in experiment [4] was 98.4%; in experiment [5] it was 96.2%. Moreover, in experiment [6], the inhibition is 1.62%. In addition, the RAM network inhibition in experiment [7] is 2.34%.

Regarding `COc1ccc(C2C(C(=O)NCCN(C)C)c3cc(OC)c(OC)cc3C(=O)N2C)cc1OC` (stereo not drawn), the growth inhibition was -3.47% in experiment [1] and -1.52% in experiment [2]. Further, the viability increase in experiment [3] was -1.38%. The viability in experiment [4] is 101%; in experiment [5], 104%. In experiment [6], the inhibition is 1.56%. For the same compound, in experiment [7], the RAM network inhibition was 3.25%.

Take `O=C1CCC(=O)N1c1cccc(-c2nc3ccccc3o2)c1`: the growth inhibition in experiment [1] is -7.93%; in experiment [2], -2.65%. Besides, in experiment [3], the viability increase is 0.42%. Also, the results for the viability in experiment [4] and in experiment [5] were 106% and 105%, respectively. Also, in experiment [6], the inhibition was -0.245%. Moreover, in experiment [7], the RAM network inhibition is 4.59%.

As to `CCOC(=O)c1cccc(NC(=O)C2CCC(CNc3c(N4CCOCC4)c(=O)c3=O)CC2)c1` (stereo not drawn), the growth inhibition in experiment [1] was -7.33%; in experiment [2], -13.8%. The viability increase in experiment [3] is -2.63%. Besides, the viability in experiment [4] was 83.7%; in experiment [5] it was 82.4%. Also, the inhibition in experiment [6] is 0.325%. Moreover, the RAM network inhibition in experiment [7] is 1.31%.

With `O=C1CC(c2ccccc2)CN1S(=O)(=O)c1ccccc1` (stereo not drawn), the growth inhibition in experiment [1] was -1.7%; in experiment [2], 3.08%. The viability increase in experiment [3] is 0%. Also, the viability in experiment [4] is 108%; in experiment [5], 97.8%. For the same compound, the inhibition in experiment [6] was 0.085%. The RAM network inhibition in experiment [7] is 1.71%.

Turning to `Cc1cc2ccccc2n1CCNC(=O)C(C)C`, the growth inhibition in experiment [1] is -8.34%; in experiment [2], -7.54%. The viability increase in experiment [3] was -1.99%. In addition, the viability is 102% in experiment [4] and 98.7% in experiment [5]. The inhibition in experiment [6] is 0.15%. The RAM network inhibition in experiment [7] is 2.1%.

`Cc1cc(OCC(=O)N(C)C)c2c(-c3ccccc3)cc(=O)oc2c1`: the growth inhibition in experiment [1] was -3.89%; in experiment [2], 2.71%. In addition, the viability increase in experiment [3] is -3.03%. For the same compound, the viability is 97.4% in experiment [4] and 94.7% in experiment [5]. For the same compound, the inhibition in experiment [6] was 0.915%. For the same compound, the RAM network inhibition in experiment [7] was 5.21%.

For `CCNc1nc(C)c2cc(Br)c(=O)n(CC)c2n1`, the growth inhibition in experiment [1] is -2.64%; in experiment [2], -8.07%. For the same compound, in experiment [3], the viability increase is -6.29%. Also, the viability was 66.4% in experiment [4] and 64.6% in experiment [5]. Also, the inhibition in experiment [6] is 0.44%. The RAM network inhibition in experiment [7] is 7.93%.

As to `O=C(c1nnc(Cc2ccc(Cl)cc2)o1)N1CCOCC1`, the growth inhibition is -7.58% in experiment [1] and 1.76% in experiment [2]. Moreover, in experiment [3], the viability increase was -0.86%. Moreover, the viability in experiment [4] is 105%; in experiment [5] it was 107%. The inhibition in experiment [6] is 1.23%. In experiment [7], the RAM network inhibition is 0.99%.

As to `CCCCC(CC)C(=O)NCCCN1CCN(CCCNC(=O)C(CC)CCCC)CC1` (stereo not drawn), the growth inhibition was -6.17% in experiment [1] and 2.97% in experiment [2]. Moreover, in experiment [3], the viability increase was -1.81%. Also, the viability was 87.3% in experiment [4] and 90.6% in experiment [5]. Besides, the inhibition in experiment [6] was -0.16%. Further, in experiment [7], the RAM network inhibition was 2.42%.

On to `O=C1CN(C(=O)COC(=O)C2CC(=O)N(Cc3ccco3)C2)c2ccccc2N1` (stereo not drawn), for which the results for the growth inhibition in experiment [1] and in experiment [2] were -12% and -16.7%, respectively. Also, the viability increase in experiment [3] was -2.08%. For the same compound, the viability in experiment [4] is 102%; in experiment [5], 104%. Besides, in experiment [6], the inhibition was 1.06%. Besides, the RAM network inhibition in experiment [7] is 4.09%.
